From ChEMBL document CHEMBL4118104, “Design, Synthesis, and Evaluation of Orally Bioavailable Quinoline-Indole Derivatives as Innovative Multitarget-Directed Ligands: Promotion of Cell Proliferation in the Adult Murine Hippocampus for the Treatment of Alzheimer's Disease” (J Med Chem, 2018) come the findings set out here.

Data set [1] relates to Mus musculus. Put plainly: Toxicity in C57BL/6 mouse assessed as mortality at 677 to 2000 mg/kg, ig measured continuously during first 4 hrs, intermittently for following 24 hrs and occasionally thereafter for 14 consecutive days. The settings on record: in vivo, po. The data set is classed as organism-based. The procedure, abridged:
(§1)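 Adult C57BL/6 mice, 12 weeks old, given single intragastric doses of 0, 677, 1333 or 2000 mg/kg (n = 6 per dose, 3 male and 3 female). Abnormal behaviour and deaths observed continuously for the first 4 h, intermittently over the next 24 h, then occasionally for 14 days to catch delayed effects.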

The nature of data set [2]: Half life in Sprague-Dawley rat liver microsomes at 100 uM up to 180 mins by HPLC-UV analysis. On the technique in general: Liver microsomes are vesicles of endoplasmic reticulum, rich in cytochrome P450 enzymes.
Data set [3] concerns Mus musculus. Put plainly: Toxicity in C57BL/6 mouse assessed as macroscopic abnormalities of liver at 677 to 2000 mg/kg, ig after 14 consecutive days. It counts as organism-based. The settings on record: in vivo, po.
Data set [4] concerns Mus musculus. Put plainly: Toxicity in C57BL/6 mouse assessed as macroscopic abnormalities of kidney at 677 to 2000 mg/kg, ig after 14 consecutive days. It counts as organism-based. To be noted: in vivo, po.
The subject of data set [5] is Mus musculus. In words: Toxicity in C57BL/6 mouse assessed as macroscopic abnormalities of lung at 677 to 2000 mg/kg, ig after 14 consecutive days. The settings on record: in vivo, po, 336 h. The data set is classed as organism-based.
For data set [6], the system named is Mus musculus. Put plainly: Toxicity in C57BL/6 mouse assessed as abnormal behavior at 677 to 2000 mg/kg, ig measured continuously during first 4 hrs, intermittently for following 24 hrs and occasionally thereafter for 14 consecutive days. The data set is classed as organism-based. The settings on record: in vivo, po. The procedure, abridged: as §1
For data set [7], the system named is Mus musculus. Put plainly: Toxicity in C57BL/6 mouse assessed as macroscopic abnormalities of intestine at 677 to 2000 mg/kg, ig after 14 consecutive days. The data set is classed as organism-based. To be noted: in vivo, po.
Data set [8] deals with Mus musculus. In words: Induction of cell proliferation in C57BL/6 mouse hippocampal neurons in CA2 region assessed as BrdU-incorporation at 0.5 uL/hr, icv for 7 days by immunohistochemical analysis (reference value: 2.4%). The data set is classed as functional.
The test system of data set [9] is Mus musculus. In words: Induction of cell proliferation in C57BL/6 mouse hippocampal neurons in CA2 region assessed as BrdU-incorporation at 30 mg/kg, po administered via gavage for 7 days by immunohistochemical analysis (reference value: 2.4%). It counts as functional. The procedure, abridged:
(§2)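 C57BL/6 mice, 12 weeks old, n = 6, individually housed beforehand without wheels. Compound gavaged 30 mg/kg/day for 7 days with daily IP BrdU 50 mg/kg; BrdU+ cells counted by immunohistochemistry per hippocampal volume; two-way ANOVA.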

Data set [10] deals with Mus musculus. Put plainly: Induction of cell proliferation in C57BL/6 mouse hippocampal neurons in CA3 region assessed as BrdU-incorporation at 30 mg/kg, po administered via gavage for 7 days by immunohistochemical analysis (reference value: 1.5%). The data set is classed as functional. The procedure, abridged: as §2
Data set [11] concerns Mus musculus. In words: Toxicity in C57BL/6 mouse assessed as macroscopic abnormalities of heart at 677 to 2000 mg/kg, ig after 14 consecutive days. To be noted: in vivo, po. It counts as organism-based.
The test system of data set [12] is Mus musculus. In words: Toxicity in C57BL/6 mouse assessed as histological abnormalities of brain at 2000 mg/kg, ig after 14 consecutive days by hematoxylin/eosin dye-based microscopic analysis. It counts as organism-based. The settings on record: in vivo, po, 336 h. The method, boiled down: (§3)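 Adult C57BL/6 mice, 12 weeks old, single intragastric doses of 0, 677, 1333 or 2000 mg/kg (n = 6 per dose, 3 male/3 female); behaviour and mortality observed over 14 days; liver, heart, lung and brain examined by HE staining at 2000 mg/kg.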

Data set [13] deals with Mus musculus. In words: Induction of cell proliferation in C57BL/6 mouse hippocampal neurons in CA1 region assessed as BrdU-incorporation at 0.5 uL/hr, icv for 7 days by immunohistochemical analysis (reference value: 3.2%). It counts as functional.
Data set [14] has as its system Mus musculus. In words: Toxicity in C57BL/6 mouse assessed as effect on food intake at 677 to 2000 mg/kg, ig measured continuously during first 4 hrs, intermittently for following 24 hrs and occasionally thereafter for 14 consecutive days. It counts as organism-based. To be noted: in vivo, po.
The subject of data set [15] is Mus musculus. In words: Toxicity in C57BL/6 mouse assessed as macroscopic abnormalities of spleen at 677 to 2000 mg/kg, ig after 14 consecutive days. The settings on record: in vivo, po. It counts as organism-based.
A short description of data set [16]: Metabolic stability in Sprague-Dawley rat liver microsomes assessed as metabolic rate constant at 100 uM up to 180 mins by HPLC-UV analysis. To be noted: 3 h.
Data set [17] has as its system Mus musculus. Put plainly: Toxicity in C57BL/6 mouse assessed as macroscopic abnormalities of stomach at 677 to 2000 mg/kg, ig after 14 consecutive days. It counts as organism-based. To be noted: in vivo, po.
Data set [18] deals with Mus musculus. In words: Induction of cell proliferation in C57BL/6 mouse hippocampal neurons in CA3 region assessed as BrdU-incorporation at 0.5 uL/hr, icv for 7 days by immunohistochemical analysis (reference value: 1.4%). The data set is classed as functional.
The test system of data set [19] is Mus musculus. In words: Induction of cell proliferation in C57BL/6 mouse hippocampal neurons in CA1 region assessed as BrdU-incorporation at 30 mg/kg, po administered via gavage for 7 days by immunohistochemical analysis (reference value: 2.3%). It counts as functional. The method, boiled down:
as §2

In data set [20] the test system is Mus musculus. Put plainly: Toxicity in C57BL/6 mouse assessed as histological abnormalities of heart at 2000 mg/kg, ig after 14 consecutive days by hematoxylin/eosin dye-based microscopic analysis. The data set is classed as organism-based. To be noted: in vivo, po. The procedure, abridged: as §3
For data set [21], the system named is Mus musculus. Put plainly: Toxicity in C57BL/6 mouse assessed as histological abnormalities of liver at 2000 mg/kg, ig after 14 consecutive days by hematoxylin/eosin dye-based microscopic analysis. It counts as organism-based. The settings on record: in vivo, po, 336 h. The procedure, abridged: as §3
The test system of data set [22] is Mus musculus. Put plainly: Toxicity in C57BL/6 mouse assessed as histological abnormalities of lung at 2000 mg/kg, ig after 14 consecutive days by hematoxylin/eosin dye-based microscopic analysis. It counts as organism-based. To be noted: in vivo, po, 336 h. The method, boiled down:
as §3

Data set [23] has as its system Mus musculus. Put plainly: Induction of cell proliferation in C57BL/6 mouse hippocampal neurons in DG region assessed as BrdU-incorporation at 30 mg/kg, po administered via gavage for 7 days by immunohistochemical analysis (reference value: 2.2%). The data set is classed as functional. The procedure, abridged:
as §2

The subject of data set [24] is Mus musculus. Put plainly: Toxicity in C57BL/6 mouse assessed as effect on water intake at 677 to 2000 mg/kg, ig measured continuously during first 4 hrs, intermittently for following 24 hrs and occasionally thereafter for 14 consecutive days. To be noted: in vivo, po. It counts as organism-based.
The test system of data set [25] is Mus musculus. In words: Induction of cell proliferation in C57BL/6 mouse hippocampal neurons in DG region assessed as BrdU-incorporation at 0.5 uL/hr, icv for 7 days by immunohistochemical analysis (reference value: 7.8%). The data set is classed as functional.
In data set [26] the test system is Mus musculus. Put plainly: Toxicity in C57BL/6 mouse assessed as effect on body weight at 677 to 2000 mg/kg, ig measured continuously during first 4 hrs, intermittently for following 24 hrs and occasionally thereafter for 14 consecutive days. It counts as organism-based. To be noted: in vivo, po.
Data set [27] has as its system PC-12. In words: Induction of rat PC12 cell proliferation at 0.5 to 50 uM after 72 hrs by microscopic analysis. It counts as functional, cell-based. The method, boiled down:
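Undifferentiated PC12 cells cultured 72 h with compound at 0.5–50 µM (images at 10 µM) or with NGF 50 ng/ml, then examined under a digital microscope.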

Data set [28] in a line: Permeability of compound at 100 ug/ml after 10 hrs by PAMPA assay. The data set is classed as ADME. To be noted: read-out: permeability. (The PAMPA barrier holds no transporters, so it reflects passive diffusion.)
Data set [29] concerns PC-12. In words: Cytotoxicity against rat undifferentiated PC12 cells at 0.5 to 50 uM after 72 hrs by MTT assay. It counts as cell-based. To be noted: pc-12, 72 h. Background: Tetrazolium assays rely on reduction of a dye to a coloured formazan, in cell work by metabolically active cells.
The subject of data set [30] is SH-SY5Y. In words: Neuroprotective activity against t-BuOOH-induced oxidative stress in human SH-SY5Y cells assessed as inhibition ROS accumulation pre-incubated for 24 hrs before t-BuOOH challnge for 30 mins by DCFH-DA probe based fluorescence assay. The data set is classed as functional, cell-based. The method, boiled down:
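SH-SY5Y cells; test agents at 1–0.01 µM, oxidative stress induced by tert-butyl hydroperoxide; intracellular ROS read by DCFH-DA fluorescence; at least three independent experiments in sextuplicate; EC50 derived.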

The source made the active and inactive calls. The calls are words filed in the database; no cut-off is given here.

With `Cl.Oc1c(Cl)cc(Cl)c2ccc(-c3cc4cc(Cl)ccc4[nH]3)nc12`, the Activity entry in data set [1], in [3], in data set [4], in data set [5], in [6] and in data set [7] was “Non-Toxic” each time. Also, the Activity in data set [8] is listed as 18.1%; in [9], 5.1%; in data set [10] it was 4.7%; in [11], “Non-Toxic”; in data set [12], “Non-Toxic”; in [13], 15.3%. The Activity result is reported as “Non-Toxic” in data set [14]; “Non-Toxic” in [15]; “Non-Toxic” in data set [17]; 20.3% in data set [18]; 4.8% in [19]; “Non-Toxic” in [20]. The Activity entry is listed as “Non-Toxic” in [21]; “Non-Toxic” in data set [22]; 4.4% in data set [23]; “Non-Toxic” in data set [24]; 28.5% in data set [25]; “Non-Toxic” in data set [26]. Moreover, in [2] (liver microsomes), the half-life at 3 h, 100 µM came to 3.26 h. In data set [16], the K was 0.00354 min⁻¹.

For the molecule `COc1cc2[nH]c(-c3ccc4c(Cl)cc(Cl)c(O)c4n3)cc2cc1O`, in [27], the result was inactive. In addition, in [28], the Papp at 10 h, 100 ug/ml was determined as 8.4 ×10⁻⁶ cm/s.

In the case of `COc1cc2[nH]c(-c3ccc4cccc(O)c4n3)cc2cc1O`, the Papp at 10 h, 100 ug/ml in data set [28] was determined as 12.1 ×10⁻⁶ cm/s.

With `Oc1cccc2ccc(-c3cc4cc(Cl)ccc4[nH]3)nc12`, the Activity entry in data set [29] was “Toxic”. Besides, the Papp at 10 h, 100 ug/ml in [28] turned out to be 9.8 ×10⁻⁶ cm/s.

In the case of `Oc1ccc(-c2cc3ccccc3[nH]2)c2cccnc12`, the Activity entry in data set [29] is given as “Toxic”. Further, in [28], the Papp at 10 h, 100 ug/ml amounted to 12.8 ×10⁻⁶ cm/s.

In the case of `Oc1ccc2[nH]c(-c3ccc4cccc(O)c4n3)cc2c1`, the Activity entry in [29] is given as “Toxic”. The Papp at 10 h, 100 ug/ml in data set [28] was determined as 14.8 ×10⁻⁶ cm/s.

With `COc1cc2cc(-c3ccc4cccc(O)c4n3)[nH]c2cc1OC`, the Papp at 10 h, 100 ug/ml in data set [28] was 5.2 ×10⁻⁶ cm/s.

Regarding `COc1cc2cc(-c3ccc4c(Cl)cc(Cl)c(O)c4n3)[nH]c2cc1OC`, the Activity result in data set [29] was “Toxic”. For the same molecule, in [28], the Papp at 10 h, 100 ug/ml came out at 3.9 ×10⁻⁶ cm/s.

`COc1cc2c(cc1OC)C(=O)C(CC1CCN(Cc3ccccc3)CC1)C2` (stereo unspecified) [DONEPEZIL]: the half-life at 3 h, 100 µM in data set [2] (microsomes) worked out at 1.3 h. Further, the K in data set [16] came to 0.00889 min⁻¹.

In the case of `Oc1cccc2ccc(-c3cc4ccccc4[nH]3)nc12`, the Papp at 10 h, 100 ug/ml in data set [28] amounted to 8 ×10⁻⁶ cm/s.

With `Oc1cccc2ccc(-c3cc4ccc5c(c4[nH]3)OCO5)nc12`, the EC50 in data set [30] was 260 nM. In addition, the Activity entry in data set [29] is listed as “Non-Toxic”. Besides, the Papp at 10 h, 100 ug/ml in data set [28] was 5.9 ×10⁻⁶ cm/s.

With `Oc1ccc2[nH]c(-c3ccc(O)c4ncccc34)cc2c1`, the Activity entry in [29] is given as “Toxic”. Moreover, the Papp at 10 h, 100 ug/ml in data set [28] came to 9.1 ×10⁻⁶ cm/s.

The half-life is the time in which the quantity being followed falls by half. A lower half-life goes with fast loss. What is called EC50 is the concentration giving half of the maximal effect.
